Assay results from ChEMBL document CHEMBL2440053, “New route to the 5-((arylthio- and heteroarylthio)methylene)-3-(2,2,2-trifluoroethyl)-furan-2(5H)-ones--key intermediates in the synthesis of 4-aminoquinoline γ-lactams as potent antimalarial compounds” (Bioorg Med Chem Lett, 2013).

Experiments:
[1] = system: Plasmodium falciparum; experiment: Antimalarial activity against chloroquine-sensitive Plasmodium falciparum 3D7 after 48 to 72 hrs by SYBR green-1 assay; format: functional, organism-based
Outline: (§1)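 P. falciparum culture tested in vitro on the CQ-sensitive 3D7 or CQ-resistant W2 clone. Each experiment was run twice, with wells in triplicate. IC50 in nM is the mean of at least two experiments.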

[2] = system: HUVEC; experiment: Cytotoxicity against HUVEC up to 100 uM after 24 hrs by Tryptan Blue assay; format: cell-based; conditions: human
[3] = system: Plasmodium falciparum; experiment: Antimalarial activity against chloroquine-resistant Plasmodium falciparum W2 after 48 to 72 hrs by SYBR green-1 assay; format: functional, organism-based; outline: as §1
[4] = system: HUVEC; experiment: Cytotoxicity against HUVEC at 0.01 to 50 umol/L after 24 hrs by Tryptan Blue assay; format: cell-based; conditions: human
Outline: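 Human umbilical vein endothelial cells (HUVEC) were exposed to final concentrations from 0.01 up to 50 μM. Cytotoxicity was reported as an IC50 or as a minimum cytotoxic value extrapolated from the tested range.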

[5] = system: Plasmodium falciparum; experiment: Resistant index, ratio of IC50 for chloroquine-resistant Plasmodium falciparum W2 to IC50 for chloroquine-sensitive Plasmodium falciparum 3D7; format: functional

SMILES | IC50 [1] | Activity [2] | IC50 [3] | Activity [4] | Ratio IC50 [5]
CN(CCNc1ccnc2cc(Cl)ccc12)CCN1C(=O)C(CC(F)(F)F)=CC1(O)CSc1ccc(Br)cc1 (centres undefined) | 0.045 µM | Non-toxic | 0.042 µM | – | –
CN(CCNc1ccnc2cc(Cl)ccc12)CCN1C(=O)C(CC(F)(F)F)=CC1(O)CSc1ccc(Cl)cc1 (centres undefined) | 0.055 µM | Non-toxic | 0.057 µM | – | –
CN(CCNc1ccnc2cc(Cl)ccc12)CCN1C(=O)C(CC(F)(F)F)=CC1(O)CSc1ccccc1 (centres undefined) | 0.047 µM | Non-toxic | 0.055 µM | – | –
O=C1C(CC(F)(F)F)=CC(O)(CSc2ccccc2)N1CCNc1ccnc2cc(Cl)ccc12 (centres undefined) | 0.107 µM | – | 0.167 µM | Non-toxic | 1.56
COc1ccc(SCC2(O)C=C(CC(F)(F)F)C(=O)N2CCNc2ccnc3cc(Cl)ccc23)cc1 (centres undefined) | 0.101 µM | – | 0.173 µM | Non-toxic | 1.71
O=C1C(CC(F)(F)F)=CC(O)(CSc2ccc(F)cc2)N1CCNc1ccnc2cc(Cl)ccc12 (centres undefined) | 0.305 µM | – | 0.759 µM | Non-toxic | 2.49
O=C1C(CC(F)(F)F)=CC(O)(CSc2ccccn2)N1CCNc1ccnc2cc(Cl)ccc12 (centres undefined) | 0.179 µM | – | 0.218 µM | Non-toxic | 1.22
O=C1C(CC(F)(F)F)=CC(O)(CSc2ccncc2)N1CCNc1ccnc2cc(Cl)ccc12 (centres undefined) | 0.089 µM | – | 0.666 µM | – | 7.48
O=C1C(CC(F)(F)F)=CC(O)(CSc2ncccn2)N1CCNc1ccnc2cc(Cl)ccc12 (centres undefined) | 0.278 µM | – | 0.458 µM | Non-toxic | 1.65
O=C1C(CC(F)(F)F)=CC(O)(CSc2cccc[n+]2[O-])N1CCNc1ccnc2cc(Cl)ccc12 (centres undefined) | 0.242 µM | – | 0.274 µM | Non-toxic | 1.13
Cn1cnnc1SCC1(O)C=C(CC(F)(F)F)C(=O)N1CCNc1ccnc2cc(Cl)ccc12 (centres undefined) | 0.499 µM | – | > 1.6 µM | – | >3.2
